Screens from PubChem.
Compounds with a hit are over-represented: about 2.9% of the library has one in this group of screens.
RORA act = activates the human nuclear receptor RORA | AID 560 | activation, % at 10 µM | 65,000 tested, 1.5% active | P35398 | CHO-K1 Gal4-RORA LBD luciferase reporter, luminescence; percent increase over mock-subtracted basal signal;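 active means activation above the mean of all tested compounds plus 3 SD, cut at about 49% in these data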;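 further: 0% = DMSO-treated RORA cells and 100% = added signal equal to DMSO minus mock-transfected cells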
SF-1 act = SF-1 (human) activation; Q13285; CHO-K1 Gal4-SF-1 LBD luciferase reporter; % increase over DMSO SF-1-specific signal; activation, % at 10 µM; 65,000 tested, 1.9% active;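 active means activation above the mean activation of all tested compounds plus 3 SD, cut at about 50% in these data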
Target sequence (Q13285 whole entry, looked up, the tested form may be a part): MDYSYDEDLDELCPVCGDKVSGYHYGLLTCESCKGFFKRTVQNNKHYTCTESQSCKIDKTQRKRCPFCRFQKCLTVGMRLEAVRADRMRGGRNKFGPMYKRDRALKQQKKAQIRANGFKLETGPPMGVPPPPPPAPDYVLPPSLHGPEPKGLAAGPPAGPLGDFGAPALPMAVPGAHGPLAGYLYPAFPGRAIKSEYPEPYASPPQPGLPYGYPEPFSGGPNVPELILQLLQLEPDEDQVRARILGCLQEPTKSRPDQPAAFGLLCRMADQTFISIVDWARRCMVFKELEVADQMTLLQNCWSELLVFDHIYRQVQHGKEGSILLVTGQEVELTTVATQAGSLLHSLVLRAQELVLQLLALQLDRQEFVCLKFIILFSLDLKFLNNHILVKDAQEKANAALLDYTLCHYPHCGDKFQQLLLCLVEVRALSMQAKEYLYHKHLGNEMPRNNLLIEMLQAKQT
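Test system: CHO-K1 cells co-transfected with Gal4 DBD–human SF-1 LBD, 5xGal4 luciferase reporter. Quantity: 4,000 cells per well. Compound: 10 µM only. Incubation: compound added 1 h post-seeding, 20 h exposure at 37 °C, 5% CO2. Detection: SteadyLite luciferase luminescence. Replication: one test per compound.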
PKA inh = PKA (human) kinase inhibition; P17612; PKA Kemptide phosphorylation, Kinase-Glo ATP luminescence; inhibition, % at 6 µM; 65,000 tested, 0.1% active; AID 524;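 active means inhibition above the screen-wide mean inhibition plus 3 SD, cut at about 21% in these data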
JNK3 blocker = blocks human JNK3 kinase activity; inhibition, % at 8 µM; AID 746; 60,000 tested, 0.61% active; purified JNK3 kinase activity, HTS; in the data active means inhibition above about 17%;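 further: 0% = DMSO and 100% = reference inhibitor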
mHtt clearance = compounds clearing mutant huntingtin protein. HeLa Exon1htt(103Q)mCFP, aggregate imaging; zero = plate's median compound well. AID 853. 47,000 tested, 0.42% active. inhibition, % at 1.5 µM;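 active means inhibition of aggregate fluorescence above about 70%, also judged a hit by eye on the cell image, limit read from the data, passing the limit was not always enough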;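 further: cells exposed to compound for three days before fixation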
ROCK2 inh = ROCK2 (human) kinase inhibition; inhibition, % at 6 µM; 60,000 tested, 0.35% active; purified ROCK2, Kinase-Glo ATP depletion luminescence; O75116;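 active means inhibition above the screen-wide mean inhibition plus 3 SD, cut at about 18% in these data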;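 further: plate controls were DMSO wells for no effect and Y-27632 control wells after no-enzyme background subtraction for full effect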
Starred values were filed as active, the others as inactive.

Results for CCOc1ccc2nc(N3CCC(C(=O)N4CCN(c5ccccn5)CC4)CC3)sc2c1 ?
RORA act: 73*; SF-1 act: 15; PKA inh: 2; JNK3 blocker: 1; ROCK2 inh: -1

Results for CCCn1c(NCc2ccc(N(C)C)cc2)nc2ccccc21 ?
RORA act: 4; SF-1 act: -8; PKA inh: 5; JNK3 blocker: -2; mHtt clearance: -4; ROCK2 inh: 3

How did CCOCC(=O)Nc1nnc(C2CCCCC2)s1 do in these assays?
RORA act: 50*; SF-1 act: 20; PKA inh: 8; mHtt clearance: -91

Results for CCCCSc1nsc(NC(C)=O)n1 ?
RORA act: 56*; SF-1 act: 49; PKA inh: 12; JNK3 blocker: 2; ROCK2 inh: 3

How did CC(=O)C1=C(C)NC(=O)NC1c1ccccc1 (stereo unspecified) do in these assays?
RORA act: 8; SF-1 act: -3; PKA inh: 2

What do the screens show for `CCOc1cc(CO)c(Br)cc1OCC(=O)O`?
mHtt clearance: 8

What do the screens show for `CCOC(=O)C1C(=O)OC(C)(C)C1C(C)C(=O)c1ccccc1` (stereo unspecified)?
mHtt clearance: -45

Results for N#Cc1cc2c(nc1SCC(=O)N1CCCCC1)CCCC2 ?
RORA act: -3; SF-1 act: -13; PKA inh: -4; JNK3 blocker: -3; mHtt clearance: 2; ROCK2 inh: -1

Results for Cn1nnc(NC(=O)c2cccc(OCc3ccccc3)c2)n1 ?
RORA act: 54*; SF-1 act: 48; PKA inh: 10; JNK3 blocker: 5; mHtt clearance: -1; ROCK2 inh: 8

How did COc1ccccc1-c1ccc(=O)n(CC(=O)NC(C)(C)C)n1 do in these assays?
RORA act: 25; SF-1 act: 3; PKA inh: 5; JNK3 blocker: -2; mHtt clearance: -8; ROCK2 inh: 1

What do the screens show for `O=C(c1ccc2c(c1)OCCCO2)c1cccs1`?
RORA act: 22; SF-1 act: 54*; PKA inh: 3; JNK3 blocker: -4; mHtt clearance: 4; ROCK2 inh: -1

What do the screens show for `O=C(Nc1nnc(C2CC2)s1)C1Cc2ccccc2CN1S(=O)(=O)c1ccccc1F` (stereo unspecified)?
mHtt clearance: -7

Results for CCOC(=O)c1ccc(NC(=O)CC2C(=O)N(c3ccc(F)cc3)C(=O)N2CCC(C)C)cc1 (stereo unspecified) ?
mHtt clearance: -40

How did CCOC(=O)C(C(C)=O)c1c(Br)c(O)c(O)c2c(C(=O)c3ccc(C)cc3)coc12 (stereo unspecified) do in these assays?
RORA act: -31; SF-1 act: -42; PKA inh: 1; JNK3 blocker: -3; mHtt clearance: 21; ROCK2 inh: -4

Results for COCCn1c(C)cc(C(=O)COC(=O)c2cc3c(s2)CCC3)c1C ?
RORA act: -16; SF-1 act: 2; PKA inh: 4; JNK3 blocker: -4; mHtt clearance: -9; ROCK2 inh: 1

Results for O=C(OCn1nnc2ccccc2c1=O)C1=COCCO1 ?
RORA act: -10; SF-1 act: -12; PKA inh: 3; JNK3 blocker: -8; ROCK2 inh: 3

Results for COC(=O)c1cccc(Cn2nnc3ccccc3c2=O)c1 ?
RORA act: -8; SF-1 act: -8; PKA inh: 10; JNK3 blocker: 17*; mHtt clearance: -27; ROCK2 inh: 4

Results for CC(NC(=O)CSc1nc2sc3c(c2c(=O)n1-c1ccccc1)CCCC3)c1ccccc1 (stereo unspecified) ?
mHtt clearance: 91*

Results for COC(=O)Cc1cc(=O)n2[nH]c(C(F)(F)F)nc2n1 ?
mHtt clearance: 39

How did CCCn1c(SCC(N)=O)nnc1-c1ccco1 do in these assays?
RORA act: -5; SF-1 act: -2; PKA inh: 9

How did Cc1ccc(NC(=O)c2ccc(OC(=O)c3ccco3)cc2)cc1 do in these assays?
RORA act: 51*; SF-1 act: 52*; PKA inh: 1; JNK3 blocker: -12; mHtt clearance: -22; ROCK2 inh: -6

What do the screens show for `O=C1CN(C(=O)OCc2ccccc2)c2ccccc2N1`?
RORA act: 51*; SF-1 act: 47; PKA inh: 0

Results for Cc1ccc(OCC(=O)Nc2ccc(F)cc2)cc1C ?
mHtt clearance: -60

Results for Cc1[nH]c(=O)[nH]c1C(=O)CCCCC(=O)OCC(=O)Nc1ccccn1 ?
RORA act: 10; SF-1 act: -6; PKA inh: 6; JNK3 blocker: 43*; ROCK2 inh: 8

How did Cc1c(C(=O)Nc2nnc(C(F)(F)F)s2)oc2ccccc12 do in these assays?
RORA act: -13; SF-1 act: 41; PKA inh: 12; JNK3 blocker: 0; ROCK2 inh: 6

How did CN(CCO)c1ncnc2nc[nH]c12 do in these assays?
RORA act: -5; SF-1 act: 1; PKA inh: 15; JNK3 blocker: -3; mHtt clearance: 37; ROCK2 inh: 37*

How did O=C(Nc1ccc2c(c1)OCO2)c1cccs1 do in these assays?
RORA act: 26; SF-1 act: 61*; PKA inh: -6; JNK3 blocker: 3; mHtt clearance: 1; ROCK2 inh: -9

Results for CC1=NC(=O)C(N=Nc2cccc3ccccc23)N1c1ccccc1 (stereo unspecified) ?
mHtt clearance: 10

How did COc1ccc(NC2CC(=O)N(c3ccccc3)C2=O)cc1 (stereo unspecified) do in these assays?
RORA act: 32; SF-1 act: 57*; PKA inh: -3; JNK3 blocker: -8; ROCK2 inh: 0

How did Oc1ccc(Cl)cc1CNc1ccc(Br)cn1 do in these assays?
RORA act: 33; SF-1 act: 89*; PKA inh: 10; JNK3 blocker: 6; mHtt clearance: 9; ROCK2 inh: 7

How did Cc1cc(NC(=O)c2cc(S(=O)(=O)N3CCCCC3)ccc2C)n(-c2ccccn2)n1 do in these assays?
RORA act: 17; SF-1 act: -8; PKA inh: 2; JNK3 blocker: 6; ROCK2 inh: 1

Results for C/C(N)=C(/C#N)C(=O)CSc1nnc(Nc2cccc(C)c2)s1 ?
RORA act: 36; SF-1 act: 69*; PKA inh: 10; JNK3 blocker: -2; ROCK2 inh: 5
